Measurements from ChEMBL document CHEMBL1139315, “Search for new pharmacophores for antimalarial activity. Part II: synthesis and antimalarial activity of new 6-ureido-4-anilinoquinazolines” (Bioorg Med Chem, 2009).
Converted amounts (≈) assume the structure as drawn.

Experiments:
Plasmodium falciparum [1] = test: Antimalarial activity as schizonticidal activity after 48 hrs against chloroquine-sensitive Plasmodium falciparum 3D7; assay type: functional; details: 3D7, 48 h
How it was run: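 3D7 ring stages synchronized with 5% sorbitol; 3% cell suspension at 1% parasitaemia added to duplicate wells of diluted compound (DMSO stock 5 mg/mL, diluted in RPMI). Incubated at 37 °C under CO2 for more than 40 h. Giemsa-stained thin smears counted by light microscopy; MIC = lowest concentration giving 100% inhibition of schizont maturation against untreated control.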

Plasmodium yoelii = test: Antimalarial activity as reduced parasitaemia against chloroquine-resistant Plasmodium yoelii infected Swiss mice (Mus musculus) at 100 mg/kg peroral dose for 4 days; assay type: functional; parameters: scale not given: the % may be the effect or the level left; details: route oral
[2] = system: Plasmodium yoelii nigeriensis; test: Antimalarial activity as reduced parasitaemia against Plasmodium yoelii nigeriensis MDR infected Swiss mice (Mus musculus) at 100 mg/kg peroral dose […]; assay type: functional; parameters: scale not given: the % may be the effect or the level left; details: route oral
How it was run: (§1)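 Swiss mice (25 g, either sex), five per group, infected with 1 × 10^6 parasitized cells on day 0. Aqueous suspension given orally from day 0 to day 4; vehicle-only group as control. Parasitaemia read from tail-vein thin blood smears, reported as mean % parasitaemia on day 4 and day 7.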

[3] = system: Plasmodium yoelii nigeriensis; test: Antimalarial activity as reduced parasitaemia against Plasmodium yoelii nigeriensis MDR infected Swiss mice (Mus musculus) at 100 mg/kg peroral dose for 4 days; assay type: functional; parameters: scale not given: the % may be the effect or the level left; details: route oral; how it was run: as §1
[4] = Selectivity index, ratio of CC50 for african green monkey (Cercopithecus aethiops) Vero C1008 cells to IC50 for chloroquine-sensitive Plasmodium falciparum 3D7; assay type: functional
How it was run: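 Vero C1008 cells exposed to serially diluted compound, highest 100 µg/mL, for 72 h; MTT read-out; CC50 = concentration killing 50% of cells. SI = CC50/IC50, with IC50 from the SYBR Green I assay on 3D7.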

Plasmodium falciparum [5] = test: Antimalarial activity after 72 hrs against chloroquine-sensitive Plasmodium falciparum 3D7 infected erythrocytes by MSF assay; assay type: functional, organism-based; details: 3D7, 72 h
How it was run: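 P. falciparum 3D7 kept in RPMI with gentamicin 40 µg/mL, Fungizone 0.25 µg/mL and 10% FBS (pH 7.2) at 37 °C under CO2. Twofold serial dilutions over seven concentrations, top 10–500 ng/mL, duplicate wells; 2.5% haematocrit, 0.5% parasitaemia; 72 h. SYBR Green I in lysis buffer (Tris pH 7.5, EDTA, saponin, Triton X-100), 1 h at room temperature, fluorescence read; IC50 by logit regression.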

Mus musculus = test: Toxicity against Plasmodium yoelii nigeriensis MDR infected Swiss mice (Mus musculus) assessed as death at 100 mg/kg, perorally; assay type: organism-based; parameters: dose 100 mg/kg, route oral; details: in vivo, po

| SMILES | MIC (Plasmodium falciparum [1]) [µg/mL] | also measured |
| --- | --- | --- |
| COc1ccc(Nc2ncnc3ccc(NC(=O)Nc4cccc(C(C)=O)c4)cc23)cc1OC | 10 (≈ 21.9 µM) |  |
| O=C(Nc1ccc(Cl)cc1)Nc1ccc2ncnc(Nc3ccc(F)cc3)c2c1 | 0.5 (≈ 1.23 µM) | Activity (Plasmodium yoelii): 1.18%; Activity [2]: 9.38% |
| Cc1ccc(NC(=O)Nc2ccc3ncnc(Nc4ccc(F)cc4)c3c2)cc1Cl | 0.5 (≈ 1.19 µM) | Activity (Plasmodium yoelii): 2.8%; Activity [2]: 4.06% |
| COc1cccc(Nc2ncnc3ccc(NC(=O)Nc4cccc(C(C)=O)c4)cc23)c1 | 10 (≈ 23.4 µM) |  |
| O=C(Nc1ccc(Br)cc1)Nc1ccc2ncnc(Nc3ccc(F)cc3)c2c1 | 10 (≈ 22.1 µM) |  |
| O=C(Nc1cc(Cl)cc(Cl)c1)Nc1ccc2ncnc(Nc3cccc(C(F)(F)F)c3)c2c1 | 10 (≈ 20.3 µM) |  |
| O=C(Nc1ccc(Cl)c(C(F)(F)F)c1)Nc1ccc2ncnc(Nc3cccc(C(F)(F)F)c3)c2c1 | 0.25 (≈ 0.475 µM) | Activity [3]: 10%; Ratio CC50/IC50 [4]: 1194; IC50 (Plasmodium falciparum [5]): 0.0023 µg/mL (≈ 0.00437 µM); Activity [2]: 30.5% |
| COc1cccc(Nc2ncnc3ccc(NC(=O)Nc4cccc(C#N)c4)cc23)c1 | 10 (≈ 24.4 µM) |  |
| COc1cccc(Nc2ncnc3ccc(NC(=O)Nc4ccc(C)c(Cl)c4)cc23)c1 | 0.5 (≈ 1.15 µM) |  |
| Cc1ccc(NC(=O)Nc2ccc3ncnc(Nc4cccc(C(F)(F)F)c4)c3c2)cc1Cl | 10 (≈ 21.2 µM) |  |
| O=C(Nc1ccc(Cl)c(Cl)c1)Nc1ccc2ncnc(Nc3cccc(C(F)(F)F)c3)c2c1 | 0.25 (≈ 0.508 µM) | Ratio CC50/IC50 [4]: 69; IC50 (Plasmodium falciparum [5]): 0.013 µg/mL (≈ 0.0264 µM) |
| Cc1ccc(Nc2ncnc3ccc(NC(=O)Nc4ccc(Br)cc4)cc23)cc1 | 1 (≈ 2.23 µM) |  |
| N#Cc1cccc(NC(=O)Nc2ccc3ncnc(Nc4cccc(C(F)(F)F)c4)c3c2)c1 | 1 (≈ 2.23 µM) |  |
| O=C(Nc1ccc(Cl)cc1)Nc1ccc2ncnc(Nc3cccc(C(F)(F)F)c3)c2c1 | 0.25 (≈ 0.546 µM) | Ratio CC50/IC50 [4]: 35.9; IC50 (Plasmodium falciparum [5]): 0.0674 µg/mL (≈ 0.147 µM) |
| O=C(Nc1ccc(Cl)c(Cl)c1)Nc1ccc2ncnc(Nc3ccc(Cl)cc3)c2c1 | 0.5 (≈ 1.09 µM) |  |
| O=C(Nc1ccc(Cl)c(Cl)c1)Nc1ccc2ncnc(Nc3cccc(F)c3)c2c1 | 0.25 (≈ 0.565 µM) | Ratio CC50/IC50 [4]: 221.5; IC50 (Plasmodium falciparum [5]): 0.0245 µg/mL (≈ 0.0554 µM) |
| O=C(Nc1ccc(Cl)c(C(F)(F)F)c1)Nc1ccc2ncnc(Nc3cccc(F)c3)c2c1 | 0.5 (≈ 1.05 µM) | Activity [3]: 22%; Activity [2]: 14.5% |
| CC(=O)c1cccc(NC(=O)Nc2ccc3ncnc(Nc4ccc(C)cc4)c3c2)c1 | 2 (≈ 4.86 µM) |  |
| COc1ccc(Nc2ncnc3ccc(NC(=O)Nc4ccc(Br)cc4)cc23)cc1OC | 0.5 (≈ 1.01 µM) | Activity [3]: 26.3%; Activity [2]: 26.5% |
| COc1ccc(Nc2ncnc3ccc(NC(=O)Nc4ccc(C)c(Cl)c4)cc23)cc1OC | 0.25 (≈ 0.539 µM) | Ratio CC50/IC50 [4]: 449; IC50 (Plasmodium falciparum [5]): 0.0223 µg/mL (≈ 0.0481 µM) |

| SMILES | MIC (Plasmodium falciparum [1]) [µg/mL] | also measured |
| --- | --- | --- |
| COc1ccc(Nc2ncnc3ccc(NC(=O)Nc4cc(Cl)cc(Cl)c4)cc23)cc1OC | 0.25 (≈ 0.516 µM) | Activity [3]: 23.7%; Ratio CC50/IC50 [4]: 36.1; IC50 (Plasmodium falciparum [5]): 0.0832 µg/mL (≈ 0.172 µM); Activity [2]: 10.75% |
| COc1ccc(Nc2ncnc3ccc(NC(=O)Nc4ccc(Cl)cc4)cc23)cc1OC | 0.5 (≈ 1.11 µM) |  |
| COc1ccc(Nc2ncnc3ccc(NC(=O)Nc4ccc(Cl)c(Cl)c4)cc23)cc1 | 2 (≈ 4.4 µM) |  |
| COc1ccc(Nc2ncnc3ccc(NC(=O)Nc4ccc(C(C)=O)cc4)cc23)cc1 | 2 (≈ 4.68 µM) |  |
| N#Cc1cccc(NC(=O)Nc2ccc3ncnc(Nc4cccc(Cl)c4)c3c2)c1 | 0.5 (≈ 1.21 µM) |  |
| O=C(Nc1ccc(Cl)c(Cl)c1)Nc1ccc2ncnc(Nc3cccc(Cl)c3)c2c1 | 0.5 (≈ 1.09 µM) |  |
| O=C(Nc1ccc(Br)cc1)Nc1ccc2ncnc(Nc3ccccc3)c2c1 | 0.25 (≈ 0.576 µM) | Ratio CC50/IC50 [4]: 132.5; IC50 (Plasmodium falciparum [5]): 0.173 µg/mL (≈ 0.399 µM) |
| O=C(Nc1ccc(Cl)cc1)Nc1ccc2ncnc(Nc3ccccc3)c2c1 | 1 (≈ 2.57 µM) |  |
| COc1ccc(Nc2ncnc3ccc(NC(=O)Nc4cccc(C#N)c4)cc23)cc1 | 2 (≈ 4.87 µM) |  |
| Cc1ccc(Nc2ncnc3ccc(NC(=O)Nc4cccc(C#N)c4)cc23)cc1 | 10 (≈ 25.4 µM) |  |
| Cc1ccc(Nc2ncnc3ccc(NC(=O)Nc4ccc(C)c(Cl)c4)cc23)cc1 | 0.5 (≈ 1.2 µM) | Activity (Plasmodium yoelii): 3.38%; Activity [2]: 10.82% |
| Cc1ccc(Nc2ncnc3ccc(NC(=O)Nc4ccc(Cl)c(Cl)c4)cc23)cc1 | 1 (≈ 2.28 µM) |  |
| O=C(Nc1ccc(Cl)c(Cl)c1)Nc1ccc2ncnc(Nc3ccccc3)c2c1 | 10 (≈ 23.6 µM) |  |
| N#Cc1cccc(NC(=O)Nc2ccc3ncnc(Nc4cccc(F)c4)c3c2)c1 | 0.5 (≈ 1.26 µM) | Activity [3]: 46.4%; Activity (Mus musculus): Toxic |
| O=C(Nc1ccc(Cl)cc1)Nc1ccc2ncnc(Nc3cccc(Cl)c3)c2c1 | > 10 |  |
| COc1ccc(Nc2ncnc3ccc(NC(=O)Nc4ccc(Br)cc4)cc23)cc1 | 1 (≈ 2.15 µM) |  |
| Cc1ccc(NC(=O)Nc2ccc3ncnc(Nc4ccccc4)c3c2)cc1Cl | 1 (≈ 2.48 µM) |  |
| Cc1ccc(NC(=O)Nc2ccc3ncnc(Nc4cccc(F)c4)c3c2)cc1Cl | 0.25 (≈ 0.593 µM) | Ratio CC50/IC50 [4]: 76.6; IC50 (Plasmodium falciparum [5]): 0.147 µg/mL (≈ 0.348 µM) |
| O=C(Nc1ccc(Br)cc1)Nc1ccc2ncnc(Nc3ccc(Cl)cc3)c2c1 | 1 (≈ 2.13 µM) |  |
| COc1ccc(Nc2ncnc3ccc(NC(=O)Nc4ccc(Cl)c(Cl)c4)cc23)cc1OC | 0.25 (≈ 0.516 µM) | Activity [3]: 41%; Ratio CC50/IC50 [4]: 74.5; IC50 (Plasmodium falciparum [5]): 0.0807 µg/mL (≈ 0.167 µM); Activity [2]: 14% |

| SMILES | MIC (Plasmodium falciparum [1]) [µg/mL] | also measured |
| --- | --- | --- |
| COc1ccc(Nc2ncnc3ccc(NC(=O)Nc4cccc(C#N)c4)cc23)cc1OC | 0.5 (≈ 1.14 µM) | Activity [3]: 13.9%; Activity [2]: 23.2% |
| O=C(Nc1ccc(Br)cc1)Nc1ccc2ncnc(Nc3cccc(F)c3)c2c1 | 0.5 (≈ 1.11 µM) |  |
| O=C(Nc1ccc(Cl)cc1)Nc1ccc2ncnc(Nc3ccc(Cl)cc3)c2c1 | 0.5 (≈ 1.18 µM) |  |
| COc1ccc(Nc2ncnc3ccc(NC(=O)Nc4ccc(C)c(Cl)c4)cc23)cc1 | 0.25 (≈ 0.576 µM) | Ratio CC50/IC50 [4]: 114.9; IC50 (Plasmodium falciparum [5]): 0.05 µg/mL (≈ 0.115 µM) |
| O=C(Nc1ccc(Br)cc1)Nc1ccc2ncnc(Nc3cccc(Cl)c3)c2c1 | 1 (≈ 2.13 µM) |  |
| Cc1ccc(NC(=O)Nc2ccc3ncnc(Nc4ccc(Cl)cc4)c3c2)cc1Cl | 1 (≈ 2.28 µM) |  |
| COc1ccc(Nc2ncnc3ccc(NC(=O)Nc4cccc(C(C)=O)c4)cc23)cc1 | 10 (≈ 23.4 µM) |  |
| Cc1ccc(Nc2ncnc3ccc(NC(=O)Nc4ccc(Cl)cc4)cc23)cc1 | 1 (≈ 2.48 µM) | Ratio CC50/IC50 [4]: 126.3; IC50 (Plasmodium falciparum [5]): 0.0771 µg/mL (≈ 0.191 µM) |
| O=C(Nc1ccc(Cl)c(Cl)c1)Nc1ccc2ncnc(Nc3ccc(F)cc3)c2c1 | 10 (≈ 22.6 µM) |  |
| COc1ccc(Nc2ncnc3ccc(NC(=O)Nc4ccc(Cl)cc4)cc23)cc1 | 0.25 (≈ 0.595 µM) | Ratio CC50/IC50 [4]: 435.1; IC50 (Plasmodium falciparum [5]): 0.094 µg/mL (≈ 0.224 µM) |
| O=C(Nc1cc(Cl)cc(Cl)c1)Nc1ccc2ncnc(Nc3cccc(F)c3)c2c1 | > 10 |  |
| Cc1ccc(NC(=O)Nc2ccc3ncnc(Nc4cccc(Cl)c4)c3c2)cc1Cl | 10 (≈ 22.8 µM) |  |
| CC(=O)c1ccc(NC(=O)Nc2ccc3ncnc(Nc4ccc(C)cc4)c3c2)cc1 | 2 (≈ 4.86 µM) |  |
| N#Cc1cccc(NC(=O)Nc2ccc3ncnc(Nc4ccccc4)c3c2)c1 | 0.5 (≈ 1.31 µM) |  |
| COc1ccc(Nc2ncnc3ccc(NC(=O)Nc4ccc(C(C)=O)cc4)cc23)cc1OC | 10 (≈ 21.9 µM) |  |
| COc1cccc(Nc2ncnc3ccc(NC(=O)Nc4ccc(Br)cc4)cc23)c1 | 2 (≈ 4.31 µM) |  |
| COc1cccc(Nc2ncnc3ccc(NC(=O)Nc4ccc(Cl)c(Cl)c4)cc23)c1 | 2 (≈ 4.4 µM) |  |
| COc1cccc(Nc2ncnc3ccc(NC(=O)Nc4ccc(C(C)=O)cc4)cc23)c1 | > 10 |  |
| COc1cccc(Nc2ncnc3ccc(NC(=O)Nc4ccc(Cl)cc4)cc23)c1 | 0.25 (≈ 0.595 µM) | Ratio CC50/IC50 [4]: 378.9; IC50 (Plasmodium falciparum [5]): 0.159 µg/mL (≈ 0.377 µM) |
| CCN(CC)CCCC(C)Nc1ccnc2cc(Cl)ccc12 (stereo unspecified) [CHLOROQUINE] | 0.125 (≈ 0.391 µM) |  |
